ChEMBL document CHEMBL1828502, “Quinolinyl and quinolinyl N-oxide chalcones: synthesis, antifungal and cytotoxic activities” (Eur J Med Chem, 2011)
Values after ≈ are worked out from the molar mass of the structure shown.

Legend:
[1] = test system: Jurkat; assay: Anticancer activity against human Jurkat cells after 48 hrs by MTT assay; type: functional, cell-based
Procedure, shortened: (§1)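 HL60 and Jurkat leukemia lines plated at 50,000 and 100,000 cells/well respectively and pre-incubated 24 h at 37 °C, 5% CO2. Compounds dissolved in DMSO and tested over a concentration range of […] for 48 h. Viability read by MTT reduction (4 h), formazan dissolved in acidic isopropanol, OD 590 nm. Values normalized to 0.05% DMSO control; IC50 taken graphically from dose-effect curves. Triplicate, three separate days.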

[2] = test system: TK-10; assay: Anticancer activity against human TK10 cells after 48 hrs by sulforhodamine B assay; type: functional, cell-based
Procedure, shortened: (§2)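 Solid tumour lines from NCI (NCI colorimetric protocol), seeded and pre-incubated 24 h at 37 °C, 5% CO2, then exposed to compounds for 48 h. Proteins fixed with trichloroacetic acid, stained with sulforhodamine B, dye dissolved in 10 mM Tris, absorbance at 515 nm compared against initial-density control wells. IC50 from dose-response curves built with 1:2 serial dilutions; duplicate, repeated at least three times.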

[3] = test system: Candida tropicalis; assay: Antifungal activity against Candida tropicalis by two fold serial dilution method; type: functional
Procedure, shortened: (§3)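 Broth microdilution MIC following CLSI M27-A2 with twofold serial dilutions; strains ATCC 18804 (C. albicans), ATCC 22019 (C. parapsilosis), ATCC 750 (C. tropicalis), ATCC 32608 (C. gattii), kept on Sabouraud dextrose agar at 4 °C. Amphotericin B and trimethoprim/sulfamethoxazole served as positive controls.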

[4] = test system: MCF7; assay: Anticancer activity against human MCF7 cells after 48 hrs by sulforhodamine B assay; type: functional, cell-based; procedure, shortened: as §2
[5] = test system: HL-60; assay: Anticancer activity against human HL60 cells after 48 hrs by MTT assay; type: functional, cell-based; procedure, shortened: as §1
[6] = test system: UACC-62; assay: Anticancer activity against human UACC62 cells after 48 hrs by sulforhodamine B assay; type: functional, cell-based; procedure, shortened: as §2
[7] = test system: Paracoccidioides brasiliensis; assay: Antifungal activity against Paracoccidioides brasiliensis Pb18 by serial dilution method; type: functional
[8] = test system: Candida parapsilosis; assay: Antifungal activity against Candida parapsilosis by two fold serial dilution method; type: functional; details: Lodderomyces parapsilosis; procedure, shortened: as §3
[9] = test system: Cryptococcus gattii species complex; assay: Antifungal activity against Cryptococcus gattii by two fold serial dilution method; type: functional, Cryptococcus bacillisporus; procedure, shortened: as §3
[10] = test system: Candida albicans; assay: Antifungal activity against Candida albicans by two fold serial dilution method; type: functional; procedure, shortened: as §3
[11] = test system: Candida tropicalis; assay: Antifungal activity against Candida tropicalis after 2 days by broth microdilution method in presence of 1 M osmotic stabilizer sorbitol; type: functional; details: 48 h
[12] = test system: Paracoccidioides brasiliensis; assay: Antifungal activity against Paracoccidioides brasiliensis Pb18 after 10 days by broth microdilution method in presence of 1 M osmotic stabilizer sorbitol; type: functional; details: 240 h
[13] = test system: Cryptococcus gattii species complex; assay: Antifungal activity against Cryptococcus gattii by two fold serial dilution method after 3 days by broth microdilution method in presence of 1 M osmotic stabilizer sorbitol; type: functional, Cryptococcus bacillisporus; details: 72 h
[14] = Homo sapiens, HL-60, 48 h, read-out: IC50
[15] = Homo sapiens, Jurkat, 48 h, read-out: IC50
[16] = Homo sapiens, TK-10, 48 h, read-out: IC50
[17] = Homo sapiens, MCF7, 48 h, read-out: IC50
[18] = Homo sapiens, UACC-62, 48 h, read-out: IC50

| SMILES | IC50 ([1]; jurkat) | IC50 ([2]; tk-10) | MIC [3] [µg/mL] | IC50 ([4]; mcf7) | IC50 [5, 14] [µg/mL] | IC50 ([6]; uacc-62) | MIC [7] [µg/mL] | MIC [8] [µg/mL] | MIC [9] [µg/mL] | MIC [10] [µg/mL] | MIC [11] [µg/mL] | MIC [12] [µg/mL] | IC50 ([5]; hl-60) | MIC [13] [µg/mL] | IC50 [1, 15] [µg/mL] | IC50 [2, 16] [µg/mL] | IC50 [4, 17] [µg/mL] | IC50 [6, 18] [µg/mL] |
| --- | --- | --- | --- | --- | --- | --- | --- | --- | --- | --- | --- | --- | --- | --- | --- | --- | --- | --- |
| O=C(/C=C/c1ccc2c(ccc[n+]2[O-])c1)c1ccccc1 | Not Active | Not Active | > 500 | Not Active | 4.9 (≈ 17.8 µM) | Not Active | 62.5 (≈ 227 µM) | > 500 | 250 (≈ 908 µM) | > 500 |  |  |  |  |  |  |  |  |
| C[n+]1cccc2cc(/C=C/C(=O)c3ccc(F)cc3)ccc21.[I-] | Not Active | Not Active | 62.5 | Not Active |  | Not Active |  | > 500 | 15.6 | 500 | > 31.2 | > 31.2 | Not Active | 62.5 |  |  |  |  |
| O=C(/C=C/c1ccc2ncccc2c1)c1ccc([N+](=O)[O-])cc1 |  |  | > 500 |  |  |  | 500 (≈ 1640 µM) | > 500 | > 500 | > 500 |  |  |  |  |  |  |  |  |
| Cc1ccc(C(=O)/C=C/c2ccc3ncccc3c2)cc1 | Not Active | Not Active | > 500 | Not Active | 8.28 (≈ 30.3 µM) | Not Active | 7.8 (≈ 28.5 µM) | > 500 | > 500 | > 500 | > 31.2 | 7.8 |  | > 31.2 |  |  |  |  |
| O=C(/C=C/c1ccc2c(ccc[n+]2[O-])c1)c1ccc([N+](=O)[O-])cc1 |  |  | > 500 |  |  |  | 500 (≈ 1560 µM) | > 500 | > 500 | > 500 |  |  |  |  |  |  |  |  |
| Cc1ccc(C(=O)/C=C/c2ccc3c(ccc[n+]3C)c2)cc1.[I-] | Not Active | Not Active | 15.6 | Not Active |  | Not Active | 62.5 | > 500 | 7.8 | 125 | 62.5 | > 31.2 | Not Active | 15.5 |  |  |  |  |
| O=C(/C=C/c1ccc2c(ccc[n+]2[O-])c1)c1ccc(Cl)cc1 |  |  | > 500 |  | 33.8 (≈ 109 µM) |  | 15.5 (≈ 50 µM) | > 500 | 250 (≈ 807 µM) | > 500 | > 31.2 | 15.6 |  | > 31.2 | 4.9 (≈ 15.8 µM) | 1.7 (≈ 5.49 µM) | 6.6 (≈ 21.3 µM) | 4.9 (≈ 15.8 µM) |
| O=C(/C=C/c1ccc2ncccc2c1)c1ccc(Br)cc1 |  |  | > 500 |  |  |  | > 500 | > 500 | > 500 | > 500 |  |  |  |  |  |  |  |  |
| C[n+]1cccc2cc(/C=C/C(=O)c3ccc(Br)cc3)ccc21.[I-] |  | Not Active | 15.6 | Not Active |  | Not Active | 31.2 | 125 | 7.8 | 250 | 15.6 | 31.2 | Not Active | 7.8 | 7.3 |  |  |  |
| COc1ccc(C(=O)/C=C/c2ccc3ncccc3c2)cc1 |  | Not Active | > 500 |  | 12.6 (≈ 43.5 µM) |  | 62.5 (≈ 216 µM) | > 500 | > 500 | > 500 |  |  |  |  | 19.6 (≈ 67.7 µM) |  | 0.19 (≈ 0.657 µM) | 22.5 (≈ 77.8 µM) |
| O=C(/C=C/c1ccc2ncccc2c1)c1ccc(Cl)cc1 |  | Not Active | > 500 |  | 8.8 (≈ 30 µM) | Not Active | 62.5 (≈ 213 µM) | > 500 | > 500 | > 500 |  |  |  |  | 15 (≈ 51.1 µM) |  | 0.96 (≈ 3.27 µM) |  |
| Cc1ccc(C(=O)/C=C/c2ccc3c(ccc[n+]3[O-])c2)cc1 |  |  | > 500 |  | 20.3 (≈ 70.2 µM) |  | 125 (≈ 432 µM) | > 500 | 500 (≈ 1730 µM) | > 500 |  |  |  |  | 32.5 (≈ 112 µM) | 1 (≈ 3.46 µM) | 8.3 (≈ 28.7 µM) | 5.3 (≈ 18.3 µM) |
